This is an account of results in the M2OR odorant receptor database.

Each structure is given as a SMILES string.

The target in one experiment is T1, UniProt Q8VFP5.
T1 sequence (whole entry): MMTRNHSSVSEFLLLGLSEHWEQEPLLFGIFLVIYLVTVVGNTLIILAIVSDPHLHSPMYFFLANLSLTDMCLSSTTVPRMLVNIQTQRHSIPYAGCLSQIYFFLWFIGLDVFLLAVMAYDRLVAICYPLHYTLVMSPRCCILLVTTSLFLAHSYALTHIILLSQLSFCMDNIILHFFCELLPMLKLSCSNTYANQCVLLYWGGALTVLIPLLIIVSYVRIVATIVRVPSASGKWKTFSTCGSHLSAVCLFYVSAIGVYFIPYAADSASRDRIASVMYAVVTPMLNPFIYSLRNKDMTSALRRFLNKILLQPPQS
The settings on record: stereoisomer not certain. A digest of the protocol: (§1)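 Each entry records the cell line, G-protein, co-transfected protein and tags used. Methods varied with the source, often transient luciferase assays in mammalian cell lines. A receptor–molecule pair is called responsive (active) if the original authors judged its signal statistically different from baseline and non-responsive (inactive) otherwise.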
As for `CSSSC`, the “odorant receptor agonist call” value was “inactive”.

Consider `CC1CCC(C(C)C)C(=O)C1` (stereo unspecified), for which the “odorant receptor agonist call” value was “inactive”.

Consider `CCCC=O`, for which the “odorant receptor agonist call” value is “inactive”.

Turning to `CCCCCCC(C)O` (stereo unspecified), the “odorant receptor agonist call” value was “inactive”.

As for `CNc1ccccc1C(=O)OC`, the “odorant receptor agonist call” value is “inactive”.

Turning to `CC(C)=C1CCC(C)CC1=O` (stereo unspecified), the “odorant receptor agonist call” value was “inactive”.

Regarding `CCOC(=O)C(C)CC` (stereo unspecified), the “odorant receptor agonist call” value is “inactive”.

As to `CCOC(=O)CC(C)C`, the “odorant receptor agonist call” value was “inactive”.

For the compound `CCCCCOC(=O)CC`, the “odorant receptor agonist call” value is “inactive”.

With `CC(C)=CCCC(C)=CCOC(=O)C(C)C`, the “odorant receptor agonist call” value is “inactive”.

Regarding `COc1ccccc1`, the “odorant receptor agonist call” value is “inactive”.

`CCCO`: the “odorant receptor agonist call” value was “inactive”.

For the compound `Cc1c(C)c(C)c(C=O)c(C)c1C`, the “odorant receptor agonist call” value is “inactive”.

Regarding `CCCCCC(C=O)=Cc1ccccc1`, the “odorant receptor agonist call” value was “inactive”.

As to `CC(=O)OCc1ccc2c(c1)OCO2`, the “odorant receptor agonist call” value was “inactive”.

Take `CCC=CCCC=CC=O`: the “odorant receptor agonist call” value was “inactive”.

With `CCCCCC(=Cc1ccccc1)C(OC)OC`, the “odorant receptor agonist call” value is “inactive”.

For the compound `CC=Cc1ccc(OC)cc1`, the “odorant receptor agonist call” value is “inactive”.

Turning to `C1CCOCC1`, the “odorant receptor agonist call” value is “inactive”.

Take `CCCCCCC(C=O)=Cc1ccccc1`: the “odorant receptor agonist call” value is “inactive”.

On to `CC(=O)C=CC1=C(C)CCCC1(C)C`, for which the “odorant receptor agonist call” value was “inactive”.

Another experiment concerns the target T2, UniProt Q8VFZ6.
T2 sequence (whole entry): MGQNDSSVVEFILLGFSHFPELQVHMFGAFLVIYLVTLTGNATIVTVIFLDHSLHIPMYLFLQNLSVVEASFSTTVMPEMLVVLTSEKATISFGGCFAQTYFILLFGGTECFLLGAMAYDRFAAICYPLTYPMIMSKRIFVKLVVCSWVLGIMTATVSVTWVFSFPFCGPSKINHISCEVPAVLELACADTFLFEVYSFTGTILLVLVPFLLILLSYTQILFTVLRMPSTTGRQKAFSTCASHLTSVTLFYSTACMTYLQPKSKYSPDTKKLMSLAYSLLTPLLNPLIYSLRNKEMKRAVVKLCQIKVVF
Particulars: stereoisomer not certain. A digest of the protocol:
as §1
For the compound `CCCCCO`, the “odorant receptor agonist call” value was “inactive”.

Turning to `CCC(C(=O)O)c1ccccc1` (stereo unspecified), the “odorant receptor agonist call” value was “inactive”.

Take `O=c1ccc2ccccc2o1`: the “odorant receptor agonist call” value was “inactive”.

In the case of `CCCC(C)=O`, the “odorant receptor agonist call” value was “inactive”.

Take `CCCCOC(=O)C(C)OC(=O)CCC` (stereo unspecified): the “odorant receptor agonist call” value is “inactive”.

Consider `CCCCCCC(=O)[O-].[H+]`, for which the “odorant receptor agonist call” value is “inactive”.

On to `CCCCCCCC(=O)[O-].[H+]`, for which the “odorant receptor agonist call” value is “inactive”.

A further experiment deals with T3, UniProt Q8VG01.
T3 sequence (whole entry): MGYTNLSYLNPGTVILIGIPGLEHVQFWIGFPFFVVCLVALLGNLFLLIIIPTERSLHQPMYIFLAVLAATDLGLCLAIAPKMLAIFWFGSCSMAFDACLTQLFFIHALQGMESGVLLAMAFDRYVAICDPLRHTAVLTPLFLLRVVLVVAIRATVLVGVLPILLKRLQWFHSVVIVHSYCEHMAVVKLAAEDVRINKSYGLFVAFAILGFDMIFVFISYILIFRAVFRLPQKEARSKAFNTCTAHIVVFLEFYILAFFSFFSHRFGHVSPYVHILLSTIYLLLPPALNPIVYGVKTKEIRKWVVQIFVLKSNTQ
Particulars: stereoisomer not certain. Put shortly: as §1
Regarding `CSSSC`, the “odorant receptor agonist call” value was “inactive”.

With `CCCCCO`, the “odorant receptor agonist call” value was “inactive”.

For the compound `CCC(C(=O)O)c1ccccc1` (stereo unspecified), the “odorant receptor agonist call” value was “inactive”.

On to `CC1CCC(C(C)C)C(=O)C1` (stereo unspecified), for which the “odorant receptor agonist call” value was “inactive”.

As for `CCCC=O`, the “odorant receptor agonist call” value was “inactive”.

Take `CCCCCCC(C)O` (stereo unspecified): the “odorant receptor agonist call” value was “inactive”.

`CNc1ccccc1C(=O)OC`: the “odorant receptor agonist call” value was “inactive”.

For `O=c1ccc2ccccc2o1`, the “odorant receptor agonist call” value is “inactive”.

Turning to `CC(C)=C1CCC(C)CC1=O` (stereo unspecified), the “odorant receptor agonist call” value was “inactive”.

Turning to `CCCC(C)=O`, the “odorant receptor agonist call” value is “inactive”.

Take `CCOC(=O)C(C)CC` (stereo unspecified): the “odorant receptor agonist call” value was “inactive”.

For the compound `CCOC(=O)CC(C)C`, the “odorant receptor agonist call” value is “inactive”.

Turning to `CCCCCOC(=O)CC`, the “odorant receptor agonist call” value was “inactive”.

Turning to `CC(C)=CCCC(C)=CCOC(=O)C(C)C`, the “odorant receptor agonist call” value is “inactive”.

As for `CCCCOC(=O)C(C)OC(=O)CCC` (stereo unspecified), the “odorant receptor agonist call” value is “inactive”.

On to `COc1ccccc1`, for which the “odorant receptor agonist call” value was “inactive”.

As to `CCCO`, the “odorant receptor agonist call” value is “inactive”.

`Cc1c(C)c(C)c(C=O)c(C)c1C`: the “odorant receptor agonist call” value is “inactive”.

With `CCCCCC(C=O)=Cc1ccccc1`, the “odorant receptor agonist call” value was “inactive”.

As to `CC(=O)OCc1ccc2c(c1)OCO2`, the “odorant receptor agonist call” value was “inactive”.

In the case of `CCCCCCC(=O)[O-].[H+]`, the “odorant receptor agonist call” value is “active”.

Regarding `CCC=CCCC=CC=O`, the “odorant receptor agonist call” value is “inactive”.

Consider `CCCCCC(=Cc1ccccc1)C(OC)OC`, for which the “odorant receptor agonist call” value is “inactive”.

For the compound `CC=Cc1ccc(OC)cc1`, the “odorant receptor agonist call” value is “inactive”.

On to `CCCCCCCC(=O)[O-].[H+]`, for which the “odorant receptor agonist call” value was “active”.

With `C1CCOCC1`, the “odorant receptor agonist call” value was “inactive”.

For `CCCCCCC(C=O)=Cc1ccccc1`, the “odorant receptor agonist call” value was “inactive”.

As for `CC(=O)C=CC1=C(C)CCCC1(C)C`, the “odorant receptor agonist call” value was “inactive”.
